# Results reported in paper PMC8091929 (Journal of medicinal chemistry, 2020).
# Experiments:
# S. pneumoniae ATCC 49619 = test: MIC by broth microdilution; type: cell-based, Streptococcus pneumoniae; conditions: S. pneumoniae ATCC 49619, broth microdilution, 20 h at 37 °C
# [1] = tested on: S. aureus ATCC 29213 cells; test: Cell content quantification of major macromolecules; type: cell-based, Staphylococcus aureus; conditions: S. aureus ATCC 29213, 1/4 and 1/8 MIC, versus no-drug control
# Procedure, shortened: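 A master culture of S. aureus ATCC 29213 was inoculated at OD₆₀₀ 0.1 and grown at 37 °C, 200 rpm to OD₆₀₀ 0.2. It was then split into aliquots with test compound or rifampicin at 1/4 and 1/8 MIC, plus an untreated aliquot. Cells were harvested at OD₆₀₀ 0.6 with volumes normalized, then pelleted. DNA, RNA and protein were kit-extracted. DNA and RNA were measured by Qubit BR fluorometric assays and protein by BCA. Triplicates.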
# pneumolysin = test: Pneumolysin secretion, Western blot of culture supernatant; type: cell-based, Streptococcus pneumoniae; conditions: overnight culture of S. pneumoniae at 1/2 and 1/4 MIC, versus drug-free control
# Procedure, shortened: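 S. pneumoniae cultured overnight in BHI without agitation, with or without serially diluted test compound; rifampicin and ceftriaxone controls at 2–0.002 μg/mL; 16–20 h. […] Western blot on PVDF, 5% milk/TBST block, rabbit polyclonal anti-pneumolysin 1:1000, overnight at 4 °C.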
# human erythrocytes = test: In vitro hemolysis assay; type: cell-based; conditions: 0.1, 1, and 10 μg/mL, 37 °C, 45 min, PBS pH 7.4
# Procedure, shortened: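 Human whole-blood erythrocytes were pelleted at 500g, 4 °C, 5 min, washed in 150 mM NaCl, resuspended in PBS pH 7.4 and diluted 40×. They were mixed 4:1 with drug solution in PBS containing 0.5% DMSO, giving final 0.1, 1 or 10 μg/mL, and held 45 min at 37 °C (n = 6). Controls were 1% v/v Triton X-100 and PBS. After spinning at 500g for 10 min, supernatant A540 was read and % lysis was normalized to the controls.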
# RNAP holoenzyme = conditions: cited from earlier work
# [2] = molecular target: E. coli core RNAP with σ^70 (Escherichia coli, UniProt P0A8T7); test: In vitro transcription initiation assay; type: biochemical; conditions: σ^70, λ PR promoter template, 26-mer RNA
# E. coli core RNAP with σ^70, sequence (P0A7Z4 whole entry): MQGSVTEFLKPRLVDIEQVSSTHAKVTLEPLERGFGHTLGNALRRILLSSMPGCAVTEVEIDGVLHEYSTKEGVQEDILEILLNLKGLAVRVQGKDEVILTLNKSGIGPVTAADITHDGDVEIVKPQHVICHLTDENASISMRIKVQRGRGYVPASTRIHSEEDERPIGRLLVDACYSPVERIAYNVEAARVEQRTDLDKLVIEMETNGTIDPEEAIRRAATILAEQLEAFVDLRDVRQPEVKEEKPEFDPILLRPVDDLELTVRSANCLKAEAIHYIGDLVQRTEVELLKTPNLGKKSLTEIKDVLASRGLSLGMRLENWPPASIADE
# E. coli core RNAP with σ^70, sequence (P0A8T7 whole entry): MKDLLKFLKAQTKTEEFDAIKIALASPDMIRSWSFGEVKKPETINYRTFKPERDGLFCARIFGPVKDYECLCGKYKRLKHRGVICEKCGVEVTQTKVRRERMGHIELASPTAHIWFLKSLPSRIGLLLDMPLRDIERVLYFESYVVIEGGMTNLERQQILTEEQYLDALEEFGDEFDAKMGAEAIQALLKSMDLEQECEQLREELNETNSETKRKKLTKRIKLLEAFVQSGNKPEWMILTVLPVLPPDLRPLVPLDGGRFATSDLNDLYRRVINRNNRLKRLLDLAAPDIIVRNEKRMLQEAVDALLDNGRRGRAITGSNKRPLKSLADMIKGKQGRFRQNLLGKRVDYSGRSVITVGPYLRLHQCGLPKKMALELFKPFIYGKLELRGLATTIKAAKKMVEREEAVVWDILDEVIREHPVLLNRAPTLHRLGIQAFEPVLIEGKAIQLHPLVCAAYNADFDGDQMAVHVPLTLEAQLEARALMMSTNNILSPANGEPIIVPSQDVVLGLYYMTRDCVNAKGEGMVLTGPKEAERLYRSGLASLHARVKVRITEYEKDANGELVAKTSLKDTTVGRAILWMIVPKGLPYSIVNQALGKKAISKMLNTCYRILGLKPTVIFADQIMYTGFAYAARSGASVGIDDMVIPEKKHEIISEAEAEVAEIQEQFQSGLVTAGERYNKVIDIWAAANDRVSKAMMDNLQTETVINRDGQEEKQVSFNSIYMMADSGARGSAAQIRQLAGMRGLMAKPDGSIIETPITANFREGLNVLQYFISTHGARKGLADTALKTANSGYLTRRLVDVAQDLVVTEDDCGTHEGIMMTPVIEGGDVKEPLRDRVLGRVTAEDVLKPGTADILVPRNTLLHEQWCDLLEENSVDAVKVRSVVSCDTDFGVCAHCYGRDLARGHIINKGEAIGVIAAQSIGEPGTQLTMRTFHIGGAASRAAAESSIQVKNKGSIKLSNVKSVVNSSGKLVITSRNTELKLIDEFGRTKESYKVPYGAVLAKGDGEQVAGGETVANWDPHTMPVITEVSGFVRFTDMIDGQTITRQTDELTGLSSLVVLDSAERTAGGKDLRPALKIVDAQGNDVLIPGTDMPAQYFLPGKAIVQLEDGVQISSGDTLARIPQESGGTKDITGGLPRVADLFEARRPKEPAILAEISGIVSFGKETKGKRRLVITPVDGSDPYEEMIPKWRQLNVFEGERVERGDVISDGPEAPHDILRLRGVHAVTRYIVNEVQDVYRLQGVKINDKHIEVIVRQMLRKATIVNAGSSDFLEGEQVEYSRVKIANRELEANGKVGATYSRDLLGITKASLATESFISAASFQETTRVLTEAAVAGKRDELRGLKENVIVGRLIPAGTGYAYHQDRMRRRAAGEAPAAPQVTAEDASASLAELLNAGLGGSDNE
# E. coli core RNAP with σ^70, sequence (P0A800 whole entry, further chain): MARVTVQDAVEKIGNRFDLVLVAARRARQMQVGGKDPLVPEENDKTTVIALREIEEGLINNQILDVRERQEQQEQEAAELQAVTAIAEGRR
# E. coli core RNAP with σ^70, sequence (P0A8V2 whole entry, further chain): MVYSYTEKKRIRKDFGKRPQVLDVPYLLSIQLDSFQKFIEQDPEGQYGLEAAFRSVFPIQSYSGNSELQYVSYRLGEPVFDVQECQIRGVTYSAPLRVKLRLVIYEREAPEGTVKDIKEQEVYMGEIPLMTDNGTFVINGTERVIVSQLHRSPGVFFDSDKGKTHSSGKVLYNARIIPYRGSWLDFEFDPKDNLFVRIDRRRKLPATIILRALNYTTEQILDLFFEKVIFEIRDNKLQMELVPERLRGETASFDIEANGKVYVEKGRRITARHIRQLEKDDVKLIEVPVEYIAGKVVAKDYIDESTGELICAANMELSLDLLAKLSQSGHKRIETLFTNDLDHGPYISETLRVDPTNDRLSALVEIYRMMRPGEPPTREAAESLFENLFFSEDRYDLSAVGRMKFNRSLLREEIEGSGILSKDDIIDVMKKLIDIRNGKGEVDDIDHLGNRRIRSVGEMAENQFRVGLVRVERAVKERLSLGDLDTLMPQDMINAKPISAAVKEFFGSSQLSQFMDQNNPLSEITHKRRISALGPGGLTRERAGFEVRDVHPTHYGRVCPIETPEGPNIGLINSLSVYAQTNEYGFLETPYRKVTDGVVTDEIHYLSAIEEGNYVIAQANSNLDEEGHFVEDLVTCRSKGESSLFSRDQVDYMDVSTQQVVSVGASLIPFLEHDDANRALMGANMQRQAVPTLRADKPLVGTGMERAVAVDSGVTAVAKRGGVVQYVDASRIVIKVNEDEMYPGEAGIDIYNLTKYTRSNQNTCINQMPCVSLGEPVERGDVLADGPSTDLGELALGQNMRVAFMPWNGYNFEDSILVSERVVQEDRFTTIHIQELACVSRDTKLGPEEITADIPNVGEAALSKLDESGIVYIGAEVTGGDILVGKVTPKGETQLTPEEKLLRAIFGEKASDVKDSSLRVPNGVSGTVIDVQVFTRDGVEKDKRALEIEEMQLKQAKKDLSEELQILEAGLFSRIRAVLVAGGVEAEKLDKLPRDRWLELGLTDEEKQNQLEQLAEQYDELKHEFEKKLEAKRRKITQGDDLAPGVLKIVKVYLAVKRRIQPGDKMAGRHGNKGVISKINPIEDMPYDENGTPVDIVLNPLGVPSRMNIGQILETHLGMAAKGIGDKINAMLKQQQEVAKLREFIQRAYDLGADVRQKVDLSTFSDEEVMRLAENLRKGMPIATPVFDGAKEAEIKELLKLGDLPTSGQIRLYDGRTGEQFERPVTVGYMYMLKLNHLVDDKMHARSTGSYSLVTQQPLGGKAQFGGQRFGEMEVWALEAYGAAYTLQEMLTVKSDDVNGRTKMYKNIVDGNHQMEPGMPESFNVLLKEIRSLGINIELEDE
# S. pneumoniae = test: Time-kill kinetics, S. pneumoniae; type: cell-based, Streptococcus pneumoniae
# Procedure, shortened: (§1)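 S. aureus was grown in MHB; S. agalactiae and S. pneumoniae in BHI with 5% CO₂. Incubation was 37 °C, 200 rpm. Samples taken at 0, 2, 4 and 6 h were serially diluted 10-fold and plated. CFU/mL was counted after overnight incubation at 37 °C, 5% CO₂. Triplicates.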
# [3] = tested on: B. subtilis BS1048 (RNAP β′-GFP); test: Confocal microscopy of RNAP-GFP localization; type: cell-based, Bacillus subtilis; conditions: B. subtilis BS1048, at 1/2 MIC, 15 min
# Procedure, shortened: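 2.5 μL culture placed on fresh 1.2% agarose pad under coverslip; imaged by confocal microscopy (63×/1.3 oil objective, mercury metal halide lamp).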
# S. agalactiae (GBS) = test: Time-kill kinetics, S. agalactiae; type: cell-based, Streptococcus agalactiae; conditions: over 6 h, even at 16 MIC
# Procedure, shortened: as §1
# [4] = Solubility under the conditions of the CH–σ assay; type: physicochemical; conditions: conditions of the CH–σ protein complementation assay
# S. aureus = test: Time-kill kinetics, S. aureus; type: cell-based, Staphylococcus aureus; conditions: over 6 h, even at 16 MIC
# Procedure, shortened: as §1
# Gram-positive pathogens = test: MIC against other Gram-positive pathogens; type: cell-based
# Procedure, shortened: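 Broth microdilution followed CLSI, in cation-adjusted Mueller–Hinton broth or BHI where indicated. Twofold dilutions ran from 256 to 0.5 μg/mL, with inoculum ~5 × 10⁵ CFU/mL and 20 h incubation at 37 °C. Panel strains were ATCC Gram-positive strains (Enterococcus, S. aureus, streptococci, staphylococci). MIC was the lowest concentration with no visible growth. At least duplicates.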
# [5] = tested on: S. pneumoniae ATP production; test: ATP production of S. pneumoniae cells; type: cell-based, Streptococcus pneumoniae; conditions: at 1/4 MIC
smiles,measurement,setting,value
"O=C(Nc1ccccc1C(=O)O)c1ccc(Sc2ccc(Cl)c(Cl)c2)c([N+](=O)[O-])c1 [Compound 41, 2-(4-((3,4-Dichlorophenyl)thio)-3-nitrobenzamido)benzoic Acid]",MIC,S. pneumoniae ATCC 49619,lost activity completely
"CO[C@H]1/C=C/O[C@@]2(C)Oc3c(C)c(O)c4c(O)c(c(/C=N/N5CCN(C)CC5)c(O)c4c3C2=O)NC(=O)/C(C)=C\C=C\[C@H](C)[C@H](O)[C@@H](C)[C@@H](O)[C@@H](C)[C@H](OC(C)=O)[C@@H]1C [rifampicin, reference compound]",total RNA levels,[1],reduced
same,total levels of DNA,[1],remained mostly unaffected
same,pneumolysin levels in culture supernatant,pneumolysin,suppressed
"O=C(O)c1ccccc1NCc1ccc(Sc2ccc(Cl)c(Cl)c2)c([N+](=O)[O-])c1 [Compound 43, 2-((4-((3,4-Dichlorophenyl)thio)-3-nitrobenzyl)amino)benzoic Acid]",hemolytic value (% of lysis),human erythrocytes,< 10%
"Nc1ccccc1Sc1ccc(C(=O)c2ccccc2C(=O)O)cc1[N+](=O)[O-] [Compound 1, 2-(4-((2-Aminophenyl)thio)-3-nitrobenzoyl)benzoic acid]",RNAP holoenzyme formation and RNA synthesis in vitro,RNAP holoenzyme,inhibited
CO/N=C(\C(=O)N[C@@H]1C(=O)N2C(C(=O)O)=C(CSc3nc(=O)c(O)nn3C)CS[C@H]12)c1csc(N)n1 [ceftriaxone],pneumolysin levels in culture supernatant,pneumolysin,increased
"O=C(O)c1ccc(Cl)c(NCc2ccc(Sc3ccc(Cl)c(Cl)c3)c([N+](=O)[O-])c2)c1 [Compound 45, 4-Chloro-3-((4-((3,4-dichlorophenyl)thio)-3-nitrobenzyl)amino)-benzoic Acid]",hemolytic value (% of lysis),human erythrocytes,< 10%
"O=C(O)c1ccccc1C(=O)c1ccc(Sc2ccc(Cl)c(Cl)c2)c([N+](=O)[O-])c1 [Compound 13, 2-(4-((3,4-dichlorophenyl)thio)-3-nitrobenzoyl)benzoic acid]",inhibition of transcription (RNA synthesis) in vitro,[2],inhibited transcription
same,hemolytic value (% of lysis),human erythrocytes,< 10%
"O=C(O)c1ccc(Cl)cc1NCc1ccc(Sc2ccc(Cl)c(Cl)c2)c([N+](=O)[O-])c1 [Compound 54, 4-Chloro-2-((4-((3,4-dichlorophenyl)thio)-3-nitrobenzyl)amino)-benzoic Acid]",time-kill profile,S. pneumoniae; at 1 MIC,largely bacteriostatic
same,decrease in cell count,S. pneumoniae; at higher concentrations (4 and 16 MICs),ca. 2 fold log10 decrease
same,total RNA levels,[1],reduction
same,total levels of DNA,[1],remained mostly unaffected
same,total protein levels,[1],Reduction
same,RNAP-GFP localization,[3],delocalization of the fluorescence from the nucleoid
same,time-kill profile,S. agalactiae (GBS),largely bacteriostatic
same,solubility under the testing conditions,[4],insolubility under the testing conditions
same,time-kill profile,S. aureus,largely bacteriostatic
same,inhibition of transcription (RNA synthesis) in vitro,[2],much more potent inhibition
same,MIC,Gram-positive pathogens,1 to 2 µg/mL
same,pneumolysin levels in culture supernatant,pneumolysin,substantial decrease
same,ATP production rate,[5],significant decrease
